Measured values from different studies.
Each line is one published result; the experiments were not run side by side.
Target: G protein-coupled receptor kinase 6 (GRK6, Homo sapiens, UniProt P43250)

SMILES | assay | setting | quantity | result
CC(C)(C)c1nc(-c2cccc(NS(=O)(=O)c3c(F)cccc3F)c2F)c(-c2ccnc(N)n2)s1 | enzyme activity, inhibitor, radiometric | 1 µM | remaining activity | 79%
N#CCCc1ccc2c(c1)-c1[nH]c3ccc([N+](=O)[O-])cc3c1CC(=O)N2 | cell-free assay | 0.5 µM | remaining signal | 91.5%
CCN(CC)CCNC(=O)c1c(C)[nH]c(/C=C2\C(=O)Nc3ccc(F)cc32)c1C | enzyme activity, inhibitor | 0.3 µM | inhibition | 31%
COc1cc(Cl)c(C(=O)N[C@@H](CN[C@H]2CC[C@@H](N)CC2)Cc2ccc(C#N)cc2)cc1-c1ccc(CN[C@H](C)c2ccc(C)cc2)o1 | enzyme activity, inhibitor | 1 µM | remaining activity | 100%
CCCOc1ccc(OC)c(F)c1C(=O)c1ccc(C(=O)N[C@@H]2CNC[C@H]2NC(=O)c2ccc3[nH]ncc3c2)cc1 | enzyme activity, inhibitor | 10 µM | remaining activity | 104%
O=C1NC(=O)c2cc(Nc3ccc(F)cc3)c(Nc3ccc(F)cc3)cc21 | cell-free assay | 0.5 µM | remaining signal | 98.7%
Cc1sc(C(=O)NC2COC2)cc1-n1cc(NC(=O)Nc2c(F)cccc2Cl)cn1 | enzyme activity, inhibitor | 10 µM | remaining activity | 91.5%
CCN(CC)c1ccc(C2=NNC(=O)CC2C)cc1[N+](=O)[O-] (stereo not drawn) | enzyme activity, inhibitor | 10 µM | remaining activity | 105%
Cc1ccc(Nc2nccc(N(C)c3ccc4c(C)n(C)nc4c3)n2)cc1S(N)(=O)=O | enzyme activity, inhibitor | 0.3 µM | inhibition | 11%
COc1cc2ncnc(Nc3ccc(Oc4ccccc4)c(C)c3C)c2cc1OC | enzyme activity, inhibitor | 1 µM | inhibition | -2%
CNC(=O)c1cc(Oc2ccc(NC(=O)Nc3ccc(Cl)c(C(F)(F)F)c3)cc2)ccn1 | enzyme activity, inhibitor | 10 µM | inhibition | 1%
CCCS(=O)(=O)Nc1ccc(F)c(C(=O)c2c[nH]c3ncc(-c4ccc(Cl)cc4)cc23)c1F | enzyme activity, inhibitor | 1 µM | inhibition | < 10%
